# High-throughput results as filed in PubChem.
# Compounds with a hit are over-represented: about 2.9% of the library has one in this group of screens.
# S100A4 MyoIIA: inhibitors of human S100A4 binding to myosin IIA peptide | P26447 | S100A4/TAMRA-MyoIIA peptide fluorescence polarization | inhibition, % at 10.7 µM | hit rate 0.14% among 360,000 | AID 652163;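 active means mean inhibition of at least 70% across replicates, with every replicate also reaching that level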
# Target sequence (P26447 whole entry, looked up): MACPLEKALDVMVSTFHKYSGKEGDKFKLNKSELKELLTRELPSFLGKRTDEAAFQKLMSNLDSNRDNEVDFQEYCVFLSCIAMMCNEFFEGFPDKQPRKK
#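 Material: S100A4 monomer protein / Buffer or medium: 50 mM HEPES pH 7.2, 10 mM CaCl2, 100 mM KCl / Times: 5 min incubation before reading / Benchmarks: neutral control DMSO, positive control TFP / Reagent: labelled myosin peptide probe, 5 nM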
# SIRT5 block: sirtuin-5 (human) deacylase inhibition. Q9NXA8. Purified SirT5, succinyl-peptide AMC, trypsin-coupled fluorescence. inhibition, % at 15 µM. hit rate 1.1% among 330,000. AID 652115; in the data active means inhibition above about 15%
# Target sequence (Q9NXA8 whole entry, looked up): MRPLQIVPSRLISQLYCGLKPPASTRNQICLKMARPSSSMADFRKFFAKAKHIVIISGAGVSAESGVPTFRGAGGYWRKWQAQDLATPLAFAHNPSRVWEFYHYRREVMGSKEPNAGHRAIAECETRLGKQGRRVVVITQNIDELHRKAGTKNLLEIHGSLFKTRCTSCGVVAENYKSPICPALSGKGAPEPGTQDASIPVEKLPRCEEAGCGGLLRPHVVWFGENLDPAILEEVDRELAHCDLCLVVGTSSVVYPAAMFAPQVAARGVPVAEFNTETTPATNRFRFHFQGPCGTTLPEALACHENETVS
# DENV2 CPE rescue: protects cells from dengue virus 2 cytopathic effect. DENV2-infected cells, cytopathic effect rescue, plate reader. CPE inhibition, % at 9.99 µM. hit rate 1.7% among 350,000. AID 651640; in the data active means CPE inhibition above about 20%, passing the limit was not always enough; tested in BHK-21 cells;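 further: 0% = median of neutral control wells and 100% = median of positive control wells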
# PGC1a acetyl inh: lowers PGC1a acetylation signal in U2OS cells. AID 651687. inhibition, % at 15.6 µM. AlphaScreen anti-acetyl-lysine; with virally co-expressed GCN5 acetyltransferase. hit rate 0.17% among 350,000;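 active means every replicate shows inhibition of at least 40%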;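 further: 0% = neutral control wells and 100% = positive control wells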
# C2C12 statin: suppression of simvastatin myotoxicity; C2C12 myotubes + simvastatin, ATP luminescence, 48 h; scaled: DMSO 0, geranylgeraniol control 100; rescue of ATP level, % at 7.49 µM; hit rate 0.78% among 330,000; AID 602340;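 active means mean ATP rescue above about 67%, or every replicate alone reaching that limit, limit read from the data, passing the limit was not always enough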;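 further: myotubes were challenged with 10 µM simvastatin during compound exposure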
# * hit, by the source's call; ? = inconclusive; . = not tested or not shown.
SMILES,S100A4 MyoIIA,SIRT5 block,DENV2 CPE rescue,PGC1a acetyl inh,C2C12 statin
COc1ccc(C)cc1S(=O)(=O)n1ccnc1C,0.1,112.1*,-5.5,-9.4,4.5
Cc1cccc(S(=O)(=O)N2C[C@@H]3[C@H](c4ccccc42)[C@H](CO)N3CC2CCCC2)c1,0.7,1.0,-15.3,-14.2,25.0
COc1ccc(NC(=O)Nc2ccc3c(c2)CC(=O)N([C@H](C)CO)C[C@H](C)[C@@H](CN(C)S(=O)(=O)c2ccc(OC)cc2)O3)cc1,-4.5,3.7,69.6*,9.1,21.3
NS(=O)(=O)c1cc(C(=O)NC2CCSc3ccccc32)ccc1Cl (centres undefined),-3.1,43.4*,5.6,.,0.9
COCCn1c(C)cc(C(=O)CSc2cc(C)c3ccccc3n2)c1C,.,.,.,0.0,4.6
O=C(NC1CCCC1)N1CC2(C1)[C@H](c1ccccc1)[C@@H](CO)N2CC1CCOCC1,2.0,12.0,38.1*,4.1,.
O=C(N/C(=C\c1ccc([N+](=O)[O-])cc1)C(=O)N1CCCCC1)c1ccccc1,-0.4,16.1*,-1.2,-0.1,.
C[C@@H]1CN([C@@H](C)CO)C(=O)c2cc(NC(=O)CCCN(C)C)ccc2O[C@@H](C)CCCCO[C@H]1CN(C)Cc1ccncc1,2.6,-0.2,-3.8,8.7,26.3
CCC(=O)Nc1ccc2c(c1)C(=O)N(C)C[C@@H](OC)[C@H](C)CN[C@@H](C)CO2,0.3,-10.8,?,7.6,0.2
N#C[C@H]1[C@@H](c2ccc(C#CC3CCCCC3)cc2)[C@@H](CO)N1C(=O)Cc1ccccn1,-20.0,0.5,1.1,-5.9,2.6
COc1ccc(S(=O)(=O)Nc2cccc3c2O[C@H](CN(C)Cc2ccc(Cl)c(Cl)c2)[C@@H](C)CN([C@H](C)CO)C3=O)cc1,-11.9,15.1*,25.2*,-26.6,10.9
COc1ccc(S(=O)(=O)Nc2ccc3c(c2)C(=O)N([C@H](C)CO)C[C@H](C)[C@H](CN(C)Cc2ccncc2)OCCCC[C@H](C)O3)cc1,-1.4,0.4,48.1*,0.8,.
COc1ccc2c3c([nH]c2c1)[C@H](CO)N(C(C)=O)CC31CCN(Cc2ccccc2Cl)CC1,-4.1,.,7.2,-3.8,.
C[C@H]1CN([C@@H](C)CO)C(=O)CCCn2cc(nn2)CO[C@H]1CN(C)C(=O)NC1CCCCC1,-5.0,-1.8,-3.1,-12.0,4.0
COc1ccc(S(=O)(=O)N(C)C[C@@H]2OCCCC[C@@H](C)Oc3ccc(NC(=O)Nc4ccc(C(F)(F)F)cc4)cc3C(=O)N([C@H](C)CO)C[C@H]2C)cc1,-1.2,0.5,22.4*,-7.4,-7.5
Cc1ccccc1S(=O)(=O)N1CC[C@@H]2[C@H]1c1cc(-c3ccc(C#N)cc3)ccc1N(C)[C@H]2CO,-6.6,-6.1,26.5*,2.5,-15.9
O=C(c1ccccc1F)N1CC2(C1)[C@@H](c1ccccc1)[C@@H](CO)N2CC1CCOCC1,-3.1,2.3,7.2,-5.1,.
CC1(C)CC(=O)C(C=NCCN2CCN(CC(=O)Nc3ccc(F)cc3)CC2)=C(O)C1,-5.3,-1.8,-5.9,.,.
C[C@H](CO)N1C[C@H](C)[C@@H](CN(C)S(=O)(=O)c2ccccc2)OCCCC[C@H](C)Oc2ccc(NC(=O)CCCN(C)C)cc2C1=O,5.3,6.3,-1.1,-3.3,.
COc1ccc([C@H]2N[C@]3(CCCN(Cc4cccn4C)C3=O)[C@H]3C(=O)N(C)C(=O)[C@@H]23)cc1,-5.8,34.2*,?,-2.0,2.9
CCN1C(=O)CCCc2ccccc21,-2.0,-5.7,-4.2,67.7*,4.2
O=S1(=O)CC(N2CCSCC2)CN1Cc1cn(Cc2ccc(Cl)cc2)nn1 (centres undefined),-3.0,-1.2,-5.2,.,.
COc1ccc2c3c([nH]c2c1)[C@H](CO)N(C(=O)c1ccccn1)CC31CCN(C(=O)C2CCCCC2)CC1,25.2,6.5,3.2,.,.
COCC(=O)N1C[C@H](C)[C@H](OC)CN(C)C(=O)c2cc(NC(=O)c3ccc(OC)cc3)ccc2OC[C@@H]1C,-15.2,-1.9,11.9,-15.8,12.3
O=S(=O)(c1ccc(F)cc1)N1CC[C@H]2[C@H](CO)Nc3ccc(-c4ccc(F)cc4)cc3[C@H]21,.,.,14.1,1.9,6.9
SMILES,S100A4 MyoIIA,SIRT5 block,DENV2 CPE rescue,PGC1a acetyl inh,C2C12 statin
CCOC(=O)c1cc2cc(CC(=O)c3ccc(OCC)cc3O)ccc2o1,.,.,.,8.5,96.8*
C[C@H]1CN([C@@H](C)CO)C(=O)Cc2cc(NS(=O)(=O)c3ccc(Cl)cc3)ccc2O[C@@H]1CN(C)Cc1ccc2c(c1)OCO2,4.9,6.0,23.4*,-5.6,24.3
Cc1ccccc1NC(=O)C(NC1CCCCC1)C(C)C (centres undefined),-16.5,35.9*,-2.0,-1.4,.
CCOC(=O)N1CCC(NC(=O)c2cccc3c2C(=O)N(CCOC)C3)CC1,3.1,-0.9,62.5*,-1.4,0.0
Cc1cc(N2CCCC2)nc(-c2ccccc2O)n1,.,.,.,-8.6,114.6*
COc1ccc(NC(=O)Nc2ccc3c(c2)C(=O)N([C@H](C)CO)C[C@@H](C)[C@@H](CN(C)Cc2ccc(C(F)(F)F)cc2)OCCCC[C@H](C)O3)cc1,-3.4,10.9,-2.2,-26.6,157.9*
C[C@@H]1CN([C@@H](C)CO)C(=O)c2cc(NS(=O)(=O)c3cn(C)cn3)ccc2O[C@@H]1CN(C)Cc1ccc(-c2ccccc2)cc1,7.6,0.1,-8.5,-0.9,20.4
O=C(C[C@H]1CC[C@H]2[C@@H](COC[C@H](O)CN2Cc2cc(F)ccc2F)O1)NCc1ccc(F)cc1,0.8,1.2,-0.7,-2.2,15.6
CC(C)CC#Cc1ccc2c(c1)O[C@@H](CN(C)C(=O)c1cccc(F)c1)[C@H](C)CN([C@H](C)CO)S2(=O)=O,5.6,16.0*,-8.4,1.8,-39.1
C[C@@H]1CCCCO[C@H](CN(C)CC2CC2)[C@H](C)CN([C@@H](C)CO)C(=O)c2cc(NS(=O)(=O)c3cn(C)cn3)ccc2O1,6.8,-2.1,9.8,-11.9,.
C[C@@H]1CN([C@@H](C)CO)C(=O)c2cccc(NS(=O)(=O)c3cccs3)c2O[C@@H]1CN(C)Cc1ccc(Cl)c(Cl)c1,-13.2,-1.2,14.0,-6.1,-1.9
CCC(=O)Nc1ccc2c(c1)C(=O)N(C)C[C@H](OC)[C@H](C)CN(Cc1ccccc1OC)[C@H](C)CO2,-3.7,0.7,-5.5,.,-13.1
O=C(Nc1ccc2oc(=O)ccc2c1)c1ccc(-c2cccc(Cl)c2)o1,0.0,-2.8,0.1,8.1,.
CC(C)NC(=O)N(C)C[C@@H]1Oc2ccc(N(C)C)cc2CC(=O)N([C@H](C)CO)C[C@H]1C,4.0,-2.2,-3.6,5.0,21.2
C[C@@H]1CN([C@@H](C)CO)S(=O)(=O)c2ccc(C#CC3CC3)cc2O[C@@H]1CN(C)C(=O)c1cccc(F)c1,-0.4,22.9*,-4.1,-0.5,1.0
C[C@H]1CN([C@@H](C)CO)C(=O)CCCn2cc(nn2)CO[C@H]1CN(C)S(=O)(=O)c1ccccc1C#N,-1.9,1.8,-15.8,-0.3,.
COCC(=O)N(C)C[C@H]1Oc2ncc(C#Cc3cccnc3)cc2C(=O)N([C@H](C)CO)C[C@H]1C,-22.2,0.9,24.3*,0.0,6.3
CCS(=O)(=O)Nc1ccc2c(c1)C(=O)N(C)C[C@H](OC)[C@@H](C)CN(C(=O)COC)[C@H](C)CO2,-1.2,-0.4,81.9*,0.4,15.4
CC(C)OC1=CC(=O)OC(c2cccc(Cl)c2)C1 (centres undefined),-1.5,-1.1,30.9*,.,.
